According to ChEMBL document CHEMBL2040734, “Benzothiazoles: search for anticancer agents” (2012):

What was measured:
Format in all cases: functional
[1] = tested on: PC-3; experiment: Growth inhibition of human PC3 cells after 48 hrs by sulforhodamine B assay; details: PC-3, 48 h; for CC50: read-out: LC50 (the source's name)
Method in brief: (§1)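 Adherent NCI-60 lines were grown in RPMI 1640 with 5% FBS and 2 mM L-glutamine, plated at 5000–40,000 cells/well and preincubated 24 h. They were then exposed to five concentrations (0.01–100 µM, from a DMSO stock) for 48 h at 37 °C, 5% CO2. Cells were fixed with cold TCA (10% final, 60 min, 4 °C) and stained with 0.4% SRB. Dye was solubilized in 10 mM Tris base and A515 read. GI50 was derived from time-zero, control and treated absorbances.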

[2] = tested on: A549; experiment: Cytotoxicity against human A549 cells assessed as cell growth at 0.01 uM after 48 hrs by sulforhodamine B assay; details: A549, 48 h, read-out: Activity
Method in brief: (§2)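 NCI-60 five-dose screen. Cells were grown in RPMI 1640 with 5% FBS and 2 mM L-glutamine and preincubated 24 h. Compound (DMSO stock) was tested at 0.01, 0.1, 1, 10 and 100 µM for 48 h at 37 °C. Cells were fixed in situ with cold TCA (final 10%) and stained with 0.4% SRB. A515 was read, and percent growth was calculated against time-zero and control plates.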

[3] = tested on: NCI-H522; experiment: Growth inhibition of human NCI-H522 cells after 48 hrs by sulforhodamine B assay; details: NCI-H522, 48 h; method in brief: as §1
[4] = Cytotoxicity against human Hs 578T cells assessed as cell growth at 0.01 uM after 48 hrs by sulforhodamine B assay; details: read-out: Activity
Method in brief: (§3)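 Five-dose NCI panel run at 0.01, 0.1, 1, 10 and 100 µM. Cells were in RPMI 1640 with 5% FBS and 2 mM L-glutamine, seeded at 5000–40,000 cells/well and pre-incubated 24 h. Drug was diluted from a DMSO stock into medium with 50 µg/ml gentamicin. Exposure was 48 h at 37 °C, 5% CO2. Cells were fixed with cold TCA and stained with 0.4% SRB, read at 515 nm. Percent growth came from time-zero, control and test absorbances.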

[5] = tested on: SR; experiment: Growth inhibition of human SR cells after 48 hrs by sulforhodamine B assay; details: for CC50: read-out: LC50 (the source's name)
Method in brief: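 Leukemia suspension lines were grown in RPMI 1640 with 5% FBS and 2 mM L-glutamine and plated at 5000–40,000 cells/well with 24 h preincubation. They were treated at 0.01, 0.1, 1, 10 and 100 µM (DMSO stock) for 48 h at 37 °C. Settled cells were fixed with 80% TCA (16% final) and stained with 0.4% SRB in 1% acetic acid, then read at 515 nm. GI50 was calculated against time-zero and control wells.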

[6] = tested on: MDA-MB-468; experiment: Cytotoxicity against human MDA-MB-468 cells assessed as cell growth at 10 uM after 48 hrs by sulforhodamine B assay; details: MDA-MB-468, 48 h, read-out: Activity
[7] = tested on: OVCAR-8; experiment: Cytotoxicity against human OVCAR8 cells assessed as cell growth at 1 uM after 48 hrs by sulforhodamine B assay; details: OVCAR-8, 48 h, read-out: Activity
[8] = tested on: M14; experiment: Growth inhibition of human M14 cells after 48 hrs by sulforhodamine B assay; details: M14, 48 h; method in brief: as §1
[9] = tested on: SR; experiment: Cytotoxicity against human SR cells assessed as cell growth at 1 uM after 48 hrs by sulforhodamine B assay; details: read-out: Activity
[10] = tested on: SK-MEL-28; experiment: Cytotoxicity against human SK-MEL-28 cells assessed as cell growth at 100 uM after 48 hrs by sulforhodamine B assay; details: SK-MEL-28, 48 h, read-out: Activity
[11] = tested on: T47D; experiment: Cytotoxicity against human T47D cells assessed as cell growth at 100 uM after 48 hrs by sulforhodamine B assay; details: read-out: Activity
[12] = tested on: NCI/ADR-RES; experiment: Cytotoxicity against human NCI/ADR-RES cells assessed as cell growth at 1 uM after 48 hrs by sulforhodamine B assay; details: read-out: Activity
[13] = tested on: MDA-MB-468; experiment: Cytotoxicity against human MDA-MB-468 cells assessed as cell growth at 0.1 uM after 48 hrs by sulforhodamine B assay; details: MDA-MB-468, 48 h, read-out: Activity
[14] = tested on: SN12C; experiment: Growth inhibition of human SN12C cells after 48 hrs by sulforhodamine B assay; details: for CC50: read-out: LC50 (the source's name); method in brief: as §1
[15] = tested on: SF-268; experiment: Cytotoxicity against human SF268 cells assessed as cell growth at 10 '-5 M after 48 hrs by sulforhodamine B assay; details: SF-268, 48 h, read-out: Activity
[16] = tested on: RPMI-8226; experiment: Cytotoxicity against human RPMI8226 cells assessed as cell growth at 10 uM after 48 hrs by sulforhodamine B assay; details: RPMI-8226, 48 h, read-out: Activity
[17] = tested on: HCC 2998; experiment: Cytotoxicity against human HCC2998 cells assessed as cell growth at 0.1 uM after 48 hrs by sulforhodamine B assay; details: HCC 2998, 48 h, read-out: Activity; method in brief: as §3
[18] = tested on: HT-29; experiment: Cytotoxicity against human HT-29 cells assessed as cell growth at 1 uM after 48 hrs by sulforhodamine B assay; details: HT-29, 48 h, read-out: Activity; method in brief: as §3
[19] = tested on: LOX IMVI; experiment: Cytotoxicity against human LOXIMVI cells assessed as cell growth at 10 '-5 M after 48 hrs by sulforhodamine B assay; details: read-out: Activity
[20] = tested on: MDA-MB-231; experiment: Cytotoxicity against human MDA-MB-231 cells assessed as cell growth at 100 uM after 48 hrs by sulforhodamine B assay; details: MDA-MB-231, 48 h, read-out: Activity
[21] = tested on: SK-MEL-5; experiment: Cytotoxicity against human SK-MEL-5 cells assessed as cell growth at 10 '-5 M after 48 hrs by sulforhodamine B assay; details: SK-MEL-5, 48 h, read-out: Activity
[22] = tested on: SF-295; experiment: Growth inhibition of human SF295 cells after 48 hrs by sulforhodamine B assay; details: SF-295, 48 h; for CC50: read-out: LC50 (the source's name); method in brief: as §1
[23] = tested on: M14; experiment: Cytotoxicity against human M14 cells assessed as cell growth at 10 '-5 M after 48 hrs by sulforhodamine B assay; details: M14, 48 h, read-out: Activity
[24] = tested on: ACHN; experiment: Cytotoxicity against human ACHN cells assessed as cell growth at 1 uM after 48 hrs by sulforhodamine B assay; details: read-out: Activity; method in brief: as §2
[25] = tested on: OVCAR-8; experiment: Cytotoxicity against human OVCAR8 cells assessed as cell growth at 10 '-5 M after 48 hrs by sulforhodamine B assay; details: OVCAR-8, 48 h, read-out: Activity
[26] = tested on: OVCAR-8; experiment: Cytotoxicity against human OVCAR8 cells assessed as cell growth at 10 uM after 48 hrs by sulforhodamine B assay; details: OVCAR-8, 48 h, read-out: Activity
[27] = tested on: SK-MEL-5; experiment: Cytotoxicity against human SK-MEL-5 cells assessed as cell growth at 100 uM after 48 hrs by sulforhodamine B assay; details: SK-MEL-5, 48 h, read-out: Activity
[28] = Cytotoxicity against human Hs 578T cells assessed as cell growth at 100 uM after 48 hrs by sulforhodamine B assay; details: read-out: Activity
[29] = tested on: SNB-75; experiment: Cytotoxicity against human SNB75 cells assessed as cell growth at 10 uM after 48 hrs by sulforhodamine B assay; details: SNB-75, 48 h, read-out: Activity

Structure (SMILES) | TGI [1] | CC50 [1] | growth at 0.01 µM [2] | GI50 [3] | TGI [3] | growth at 0.01 µM [4] | GI50 [5] | TGI [5] | CC50 [5] | growth at 10 µM [6] | growth at 1 µM [7] | LC50 [8] | TGI [8] | growth at 1 µM [9] | growth at 100 µM [10] | growth at 100 µM [11] | growth at 1 µM [12] | growth at 0.1 µM [13] | TGI [14] | CC50 [14] | other results
Cc1ccc2nc(Nc3c(C)cccc3C)sc2c1 | > 100 µM | > 100 µM | 103% | 0.552 µM | > 100 µM | 92% | 0.412 µM | > 100 µM | > 100 µM | 9% | 89% | > 100 µM | > 100 µM | 19% | 55% | 46% | 40% | 82% | > 100 µM | > 100 µM | CC50 ([3]; read-out: LC50 (the source's name)): > 100 µM; growth at 10 µM [15]: 61%; growth at 10 µM [16]: 55%; growth at 0.1 µM [17]: 90%; growth at 1 µM [18]: 39%; growth at 10 µM [19]: 24.7%; growth at 100 µM [20]: -6%; growth at 10 µM [21]: 26.8%; GI50 [22]: 0.725 µM; TGI [22]: > 100 µM; CC50 [22]: > 100 µM; growth at 10 µM [23]: 26.2%; growth at 1 µM [24]: 84%; growth at 10 µM [25]: 56.4%; growth at 10 µM [26]: 67%; growth at 100 µM [27]: 60%; growth at 100 µM [28]: 27%; growth at 10 µM [29]: 36%
Clc1cccc(Cl)c1Nc1nc2cccc(Cl)c2s1 | 2.3 µM | 6.81 µM | 103% | 1.02 µM | 2.61 µM | 87% | 1.03 µM | 3.24 µM | > 100 µM | -73% | 58% | 7.44 µM | 3.29 µM | 51% | -69% | -64% | 36% | 81% | 2.12 µM | 4.85 µM | GI50 [1]: 0.526 µM; GI50 [8]: 1.46 µM; GI50 [14]: 0.772 µM; growth at 10 µM [15]: -33.9%; growth at 10 µM [16]: -19%; growth at 0.1 µM [17]: 87%; growth at 1 µM [18]: 65%; growth at 10 µM [19]: -88.3%; growth at 100 µM [20]: -70%; growth at 10 µM [21]: -71.3%; GI50 [22]: 0.459 µM; TGI [22]: 1.9 µM; CC50 [22]: 4.96 µM; growth at 10 µM [23]: -61.3%; growth at 1 µM [24]: 60%; growth at 10 µM [25]: -13.8%; growth at 10 µM [26]: -71%; growth at 100 µM [27]: -76%; growth at 100 µM [28]: -17%; growth at 10 µM [29]: -32%
